Laboratory results reported in ChEMBL document CHEMBL4152234, “Aminobenzothiazole derivatives stabilize the thermolabile p53 cancer mutant Y220C and show anticancer activity in p53-Y220C cell lines” (Eur J Med Chem, 2018).
pIC50, pKd: −log10 of the molar value. The source made the active and inactive calls. The rule behind the calls is not given here.

Legend:
[1] = Solubility of the compound in water; type: physicochemical; conditions: buffer
[2] = target: T1, Cellular tumor antigen p53 (Homo sapiens, UniProt P04637, Y220C); assay: Binding affinity to p53 Y220C mutant (unknown origin)
[3] = tested on: Cellular tumor antigen p53 (Homo sapiens), P04637 [Y220C]; assay: Binding affinity to p53 Y220C mutant (unknown origin) assessed as change in melting temperature at 250 uM
[4] = target: T1, Cellular tumor antigen p53; assay: Binding affinity to N-terminal His6-tagged p53 DNA binding domain Y220C mutant (94 to 312 residues) (unknown origin) expressed in Escherichia coli C41 by ITC
[5] = tested on: Cellular tumor antigen p53 (Homo sapiens), P04637 [Y220C]; assay: Binding affinity to p53 Y220C mutant (unknown origin) assessed as change in melting temperature at 1 mM
Huh-7 [6] = assay: Antiproliferative activity against p53 Y220C mutant knockout human HuH7 cells up to 120 uM after 72 hrs by CellTiter-Glo assay; type: functional, cell-based
[7] = tested on: Cellular tumor antigen p53 (Homo sapiens), P04637 [Y220C]; assay: Binding affinity to p53 Y220C mutant (unknown origin) assessed as change in melting temperature
Huh-7 [8] = assay: Antiproliferative activity against human HuH7 cells harboring p53 Y220C mutant after 72 hrs by CellTiter-Glo assay; type: functional, cell-based; conditions: Huh-7, 72 h
How it was run: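 Cells were exposed to compound for 72 h and viability read by CellTiter-Fluor or CellTiter-Glo 2.0. Quadruplicate technical replicates, normalized to blank (viability = 1) and no-cell (viability = 0) controls. Confirmed in at least 2 independent biological replicates. IC50 derived from the dose-response data.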

## CNC(=O)c1cc(I)c(-n2cccc2)c(I)c1O
[1]
  solubility: Insoluble

## O=C(O)c1cc(I)c(-n2cccc2)c(I)c1O
[2]
  pKd: 4.68
[1]
  solubility: Soluble
[3]
  ΔTm: 1.8 °C
[4]
  pKd: 4.68

## O=C(O)c1cc(I)cc(I)c1O
[2]
  pKd: 3.09
[1]
  solubility: Soluble
[5]
  ΔTm: 0.6 °C

## CCN(CC)c1nc2c(C(=O)OC)c(O)c(I)c(-n3cccc3)c2s1
[1]
  solubility: Insoluble

## CCN(CC)c1nc2c(C(=O)O)c(O)c(I)c(-n3cccc3)c2s1
Huh-7 [6]
  Activity: inactive

## COC(=O)c1cc(I)c(-n2cccc2)c(I)c1O
[1]
  solubility: Insoluble

## CCN(CC)C1CCN(Cc2cc(C#CCNc3ccccc3)cc(I)c2O)CC1
[7]
  ΔTm: 4 °C

## CCCSc1cc(C(=O)O)c(O)c(I)c1-n1cccc1
Huh-7 [8]
  pIC50: 3.82

## CN(C)CCNC(=O)c1cc(I)c(-n2cccc2)c(I)c1O
[1]
  solubility: Insoluble
